Assay results taken from ChEMBL document CHEMBL2203085, “Modification of a promiscuous inhibitor shifts the inhibition from γ-secretase to FLT-3” (Bioorg Med Chem Lett, 2012).
Each block holds one molecule with its values, some of them ahead of it.

Legend:
Gamma-secretase = experiment: Inhibition of gamma secretase in human H4 cells expressing APP695 assessed as inhibition of Abeta42 production after 20 to 24 hrs by liquid phase electrochemiluminescence assay; type: cell-based
How it was run: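 Aβ42 generation in H4 APP#9 cells was quantified by a previously described liquid-phase electrochemiluminescence (LPECL) assay of the Aβ42 isoform as the read-out of γ-secretase inhibition.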

H4 [1] = experiment: Cytotoxicity against human H4 cells at 40 uM; type: cell-based; settings: h4, 40 µM
How it was run: (§1)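 H4 APP#9 cells were used for cell-based toxicity testing, and toxicity was scored as yes or no at each concentration tested.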

H4 [2] = experiment: Cytotoxicity against human H4 cells at 80 uM; type: cell-based; settings: h4, 80 µM; how it was run: as §1
H4 [3] = experiment: Cytotoxicity against human H4 cells at 10 uM; type: cell-based; settings: h4, 10 µM; how it was run: as §1
[4] = target: Serine/threonine-protein kinase MARK1 (Homo sapiens) (UniProt Q9P0L2); experiment: Inhibition of human recombinant MARK1 using Ulight-RRRSLLE as substrate assessed as residual activity at 1 uM after 30 mins relative to staurosporine
How it was run: (§2)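 Part of a 50-kinase panel screen at a single concentration. Residual activity is given as percent of control specific activity, calculated as (measured specific activity/control specific activity) × 100, with staurosporine as the control. The kinase-specific details are in the supplementary data.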

[5] = target: Serine/threonine-protein kinase 26 (Homo sapiens) (UniProt Q9P289); experiment: Inhibition of human recombinant MST4 using Ulight-TM- PKC as substrate assessed as residual activity at 1 uM after 30 mins relative to staurosporine; how it was run: as §2
Sequence of Serine/threonine-protein kinase 26 (Homo sapiens) (Q9P289 2-416 limits assumed): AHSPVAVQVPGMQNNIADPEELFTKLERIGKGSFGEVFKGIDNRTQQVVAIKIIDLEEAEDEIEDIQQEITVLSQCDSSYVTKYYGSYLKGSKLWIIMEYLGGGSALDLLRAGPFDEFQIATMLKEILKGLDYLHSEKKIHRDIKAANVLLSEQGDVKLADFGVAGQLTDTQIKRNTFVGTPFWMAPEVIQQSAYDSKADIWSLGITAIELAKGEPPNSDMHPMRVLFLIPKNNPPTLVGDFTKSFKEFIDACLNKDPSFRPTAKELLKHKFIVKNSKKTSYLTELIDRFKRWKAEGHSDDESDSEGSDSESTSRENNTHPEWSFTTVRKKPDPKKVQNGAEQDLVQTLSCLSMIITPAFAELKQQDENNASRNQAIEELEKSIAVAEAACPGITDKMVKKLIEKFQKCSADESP

H4 [6] = experiment: Selectivity ratio of IC50 for gamma secretase in human H4 cells to IC50 for human recombinant FLT3; type: cell-based
[7] = target: Epidermal growth factor receptor (Homo sapiens) (UniProt P00533); experiment: Inhibition of human recombinant EGFR expressed in insect cells using Ulight-CAGAGAIETDKEYYTVKD as substrate assessed as residual activity at 1 uM after 15 mins relative to staurosporine; how it was run: as §2
[8] = target: Glycogen synthase kinase-3 alpha (Homo sapiens) (UniProt P49840); experiment: Inhibition of human recombinant GSK3alpha using Ulight-CFFKNIVTPRTPPPSQGK-amide as substrate assessed as residual activity at 1 uM after 60 mins relative to staurosporine; how it was run: as §2
Sequence of Glycogen synthase kinase-3 alpha (Homo sapiens) (P49840 2-483 limits assumed): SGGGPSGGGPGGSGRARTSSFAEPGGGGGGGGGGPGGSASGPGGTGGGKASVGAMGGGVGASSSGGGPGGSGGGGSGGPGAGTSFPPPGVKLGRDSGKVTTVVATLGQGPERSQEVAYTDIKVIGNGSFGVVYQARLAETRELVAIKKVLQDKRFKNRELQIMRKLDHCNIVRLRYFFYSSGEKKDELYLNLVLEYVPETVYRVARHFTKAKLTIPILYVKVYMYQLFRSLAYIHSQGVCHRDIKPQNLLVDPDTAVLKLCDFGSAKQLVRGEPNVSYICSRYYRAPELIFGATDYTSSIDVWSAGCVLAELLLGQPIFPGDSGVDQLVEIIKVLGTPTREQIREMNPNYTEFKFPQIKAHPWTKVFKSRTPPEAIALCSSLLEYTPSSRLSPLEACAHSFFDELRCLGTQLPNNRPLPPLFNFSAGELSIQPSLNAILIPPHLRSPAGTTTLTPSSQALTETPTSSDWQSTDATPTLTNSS

[9] = target: RAC-alpha serine/threonine-protein kinase (Homo sapiens) (UniProt P31749); experiment: Inhibition of human recombinant AKT1 expressed in insect cells using CKRREILSRRPSYRK as substrate assessed as residual activity at 1 uM after 60 mins relative to staurosporine; how it was run: as §2
[10] = target: Aurora kinase A (Homo sapiens) (UniProt O14965); experiment: Inhibition of human recombinant Aurora A expressed in Sf21 cells using Ulight-RRRSLLE as substrate assessed as residual activity at 1 uM after 15 mins relative to staurosporine; how it was run: as §2
Sequence of Aurora kinase A (Homo sapiens) (O14965 whole entry): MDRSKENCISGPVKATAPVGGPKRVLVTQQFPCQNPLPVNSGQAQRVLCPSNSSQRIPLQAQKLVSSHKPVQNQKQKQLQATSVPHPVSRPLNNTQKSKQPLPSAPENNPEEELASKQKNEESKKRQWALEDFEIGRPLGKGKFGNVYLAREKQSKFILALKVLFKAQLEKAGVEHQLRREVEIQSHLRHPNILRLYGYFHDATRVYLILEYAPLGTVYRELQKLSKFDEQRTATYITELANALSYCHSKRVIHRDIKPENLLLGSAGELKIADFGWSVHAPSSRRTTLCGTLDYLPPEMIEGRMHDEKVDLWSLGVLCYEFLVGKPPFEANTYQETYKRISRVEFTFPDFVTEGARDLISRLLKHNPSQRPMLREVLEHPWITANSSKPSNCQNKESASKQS

[11] = target: Hepatocyte growth factor receptor (Homo sapiens) (UniProt P08581); experiment: Inhibition of human recombinant cMET expressed in insect cells using Ulight-CAGAGAIETDKEYYTVKD as substrate assessed as residual activity at 1 uM after 60 mins relative to staurosporine
How it was run: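 Single-point kinase-panel screen at 1 µM test concentration. Specific activity was measured and expressed as percent of the staurosporine control, calculated as (measured specific activity / control specific activity) × 100.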

[12] = target: Fibroblast growth factor receptor 2 (Homo sapiens) (UniProt P21802); experiment: Inhibition of human recombinant FGFR2 using Ulight-CAGAGAIETDKEYYTVKD as substrate assessed as residual activity at 1 uM after 15 mins relative to staurosporine; how it was run: as §2
[13] = target: Serine/threonine-protein kinase Chk1 (Homo sapiens) (UniProt O14757); experiment: Inhibition of human recombinant CHK1 expressed in insect cells using CKRREILSRRPSYRK as substrate assessed as residual activity at 1 uM after 30 mins relative to staurosporine; how it was run: as §2
Sequence of Serine/threonine-protein kinase Chk1 (Homo sapiens) (O14757 whole entry): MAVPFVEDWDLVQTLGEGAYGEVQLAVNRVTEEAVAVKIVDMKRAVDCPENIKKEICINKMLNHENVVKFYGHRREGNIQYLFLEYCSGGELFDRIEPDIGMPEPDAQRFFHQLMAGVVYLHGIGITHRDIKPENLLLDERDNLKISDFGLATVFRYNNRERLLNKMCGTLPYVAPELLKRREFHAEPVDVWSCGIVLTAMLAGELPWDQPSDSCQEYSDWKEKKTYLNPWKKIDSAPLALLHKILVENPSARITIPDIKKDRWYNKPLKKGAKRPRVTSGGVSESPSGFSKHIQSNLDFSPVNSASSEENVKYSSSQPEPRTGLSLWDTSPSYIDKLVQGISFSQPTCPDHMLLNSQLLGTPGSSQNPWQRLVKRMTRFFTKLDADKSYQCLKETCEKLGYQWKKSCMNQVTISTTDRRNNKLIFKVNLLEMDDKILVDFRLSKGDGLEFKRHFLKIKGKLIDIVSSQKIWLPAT

Homo sapiens = species on record: Homo sapiens; experiment: Inhibition of human recombinant PKA expressed in Escherichia coli using Ulight-RRRSLLE as substrate assessed as residual activity at 1 uM after 10 mins relative to staurosporine; how it was run: as §2
[14] = target: Serine/threonine-protein kinase Nek2 (Homo sapiens) (UniProt P51955); experiment: Inhibition of human recombinant NEK2 expressed in insect cells using Ulight-FLGFTYVAP as substrate assessed as residual activity at 1 uM after 60 mins relative to staurosporine; how it was run: as §2
Sequence of Serine/threonine-protein kinase Nek2 (Homo sapiens) (P51955 whole entry): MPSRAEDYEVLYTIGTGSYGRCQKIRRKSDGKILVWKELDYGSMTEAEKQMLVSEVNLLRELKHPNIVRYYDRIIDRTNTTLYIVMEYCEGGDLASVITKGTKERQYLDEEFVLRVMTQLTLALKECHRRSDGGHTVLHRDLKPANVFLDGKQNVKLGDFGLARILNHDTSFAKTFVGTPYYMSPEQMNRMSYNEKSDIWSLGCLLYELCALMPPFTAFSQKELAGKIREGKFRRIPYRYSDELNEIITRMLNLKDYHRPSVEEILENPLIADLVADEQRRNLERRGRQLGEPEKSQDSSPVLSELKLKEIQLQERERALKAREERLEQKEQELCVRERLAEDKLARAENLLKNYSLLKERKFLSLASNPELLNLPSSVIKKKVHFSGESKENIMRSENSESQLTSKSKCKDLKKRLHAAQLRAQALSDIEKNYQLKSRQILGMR

[15] = target: Protein kinase C beta type (Homo sapiens) (UniProt P05771); experiment: Inhibition of human recombinant PKCbeta2 using CKRREILSRRPSYRK as substrate assessed as residual activity at 1 uM after 15 mins relative to staurosporine; how it was run: as §2
Sequence of Protein kinase C beta type (Homo sapiens) (P05771 2-671 limits assumed): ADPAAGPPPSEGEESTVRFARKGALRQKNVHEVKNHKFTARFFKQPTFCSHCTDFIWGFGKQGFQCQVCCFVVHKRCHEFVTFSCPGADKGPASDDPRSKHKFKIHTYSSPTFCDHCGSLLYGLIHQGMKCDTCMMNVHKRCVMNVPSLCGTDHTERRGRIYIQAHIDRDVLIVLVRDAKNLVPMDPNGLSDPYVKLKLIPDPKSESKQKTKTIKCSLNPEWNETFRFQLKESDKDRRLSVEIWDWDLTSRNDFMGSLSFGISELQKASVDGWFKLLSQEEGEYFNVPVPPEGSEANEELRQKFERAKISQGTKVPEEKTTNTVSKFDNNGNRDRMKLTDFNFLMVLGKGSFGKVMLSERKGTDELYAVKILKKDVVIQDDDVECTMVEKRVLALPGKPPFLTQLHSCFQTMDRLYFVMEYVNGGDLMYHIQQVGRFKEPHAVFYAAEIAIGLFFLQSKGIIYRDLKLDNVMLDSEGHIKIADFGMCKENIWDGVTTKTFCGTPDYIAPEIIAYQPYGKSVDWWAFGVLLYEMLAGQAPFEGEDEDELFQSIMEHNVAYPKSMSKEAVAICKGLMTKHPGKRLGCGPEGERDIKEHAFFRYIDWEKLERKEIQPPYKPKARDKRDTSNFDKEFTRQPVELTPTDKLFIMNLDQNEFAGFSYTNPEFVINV

[16] = target: Glycogen synthase kinase-3 beta (Homo sapiens) (UniProt P49841); experiment: Inhibition of human recombinant GSK3beta using Ulight-CFFKNIVTPRTPPPSQGK-amide as substrate assessed as residual activity at 1 uM after 90 mins relative to staurosporine; how it was run: as §2
Sequence of Glycogen synthase kinase-3 beta (Homo sapiens) (P49841 whole entry, looked up): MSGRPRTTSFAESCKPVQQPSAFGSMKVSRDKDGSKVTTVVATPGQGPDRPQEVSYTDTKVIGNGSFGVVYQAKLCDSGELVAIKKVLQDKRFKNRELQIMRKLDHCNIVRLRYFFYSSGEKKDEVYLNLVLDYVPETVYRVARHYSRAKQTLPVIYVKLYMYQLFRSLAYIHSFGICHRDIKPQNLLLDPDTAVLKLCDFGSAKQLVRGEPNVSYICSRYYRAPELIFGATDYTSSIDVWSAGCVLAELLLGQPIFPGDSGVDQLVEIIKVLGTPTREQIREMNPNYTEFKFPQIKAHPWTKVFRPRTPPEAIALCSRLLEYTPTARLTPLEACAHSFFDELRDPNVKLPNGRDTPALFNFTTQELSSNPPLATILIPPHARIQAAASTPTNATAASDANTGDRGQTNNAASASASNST

[17] = target: Serine/threonine-protein kinase PAK 4 (Homo sapiens) (UniProt O96013); experiment: Inhibition of human recombinant PAK4 expressed in insect cells using Ulight-RRRSLLE as substrate assessed as residual activity at 1 uM after 30 mins relative to staurosporine; how it was run: as §2
[18] = target: Receptor-type tyrosine-protein kinase FLT3 (Homo sapiens) (UniProt P36888); experiment: Inhibition of human recombinant FLT3 expressed in insect cells using Ulight-CAGAGAIETDKEYYTVKD as substrate assessed as residual activity at 1 uM after 90 mins relative to staurosporine; how it was run: as §2
Sequence of Receptor-type tyrosine-protein kinase FLT3 (Homo sapiens) (P36888 whole entry): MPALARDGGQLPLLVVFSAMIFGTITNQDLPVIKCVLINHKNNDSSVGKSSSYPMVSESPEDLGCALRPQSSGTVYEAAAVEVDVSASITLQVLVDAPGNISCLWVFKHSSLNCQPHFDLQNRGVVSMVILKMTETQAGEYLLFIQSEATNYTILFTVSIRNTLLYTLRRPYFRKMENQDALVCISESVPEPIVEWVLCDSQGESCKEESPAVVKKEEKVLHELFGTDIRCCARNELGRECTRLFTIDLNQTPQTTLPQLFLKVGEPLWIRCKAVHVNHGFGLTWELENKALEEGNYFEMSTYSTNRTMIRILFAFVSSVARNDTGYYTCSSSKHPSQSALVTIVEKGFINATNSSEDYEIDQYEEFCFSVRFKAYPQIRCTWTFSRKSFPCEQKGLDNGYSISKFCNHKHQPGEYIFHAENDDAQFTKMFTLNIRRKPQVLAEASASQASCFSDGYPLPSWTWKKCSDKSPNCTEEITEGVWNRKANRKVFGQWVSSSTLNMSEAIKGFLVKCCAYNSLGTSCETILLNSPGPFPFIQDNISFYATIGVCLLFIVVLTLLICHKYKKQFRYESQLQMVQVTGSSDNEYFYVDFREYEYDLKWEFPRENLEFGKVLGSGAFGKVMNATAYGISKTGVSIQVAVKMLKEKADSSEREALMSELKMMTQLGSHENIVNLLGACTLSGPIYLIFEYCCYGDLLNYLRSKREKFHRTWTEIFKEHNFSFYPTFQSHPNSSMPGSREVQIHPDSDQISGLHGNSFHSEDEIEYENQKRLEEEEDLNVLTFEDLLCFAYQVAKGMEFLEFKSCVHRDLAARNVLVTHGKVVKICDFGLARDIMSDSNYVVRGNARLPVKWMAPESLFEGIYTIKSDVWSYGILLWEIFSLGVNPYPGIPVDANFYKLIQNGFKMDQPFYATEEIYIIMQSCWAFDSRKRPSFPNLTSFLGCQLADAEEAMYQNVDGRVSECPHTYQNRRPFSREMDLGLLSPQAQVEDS

[19] = target: Ephrin type-B receptor 4 (Homo sapiens) (UniProt P54760); experiment: Inhibition of human recombinant EPHB4 expressed in insect cells using Ulight-TK peptide as substrate assessed as residual activity at 1 uM after 90 mins relative to staurosporine; how it was run: as §2
[20] = target: Inhibitor of nuclear factor kappa-B kinase subunit alpha (Homo sapiens) (UniProt O15111); experiment: Inhibition of human recombinant IKKalpha expressed in Sf21 cells using + Ulight-IkappaB-alpha as substrate assessed as residual activity at 1 uM after 30 mins relative to staurosporine; how it was run: as §2
[21] = target: Mitogen-activated protein kinase 1 (Homo sapiens) (UniProt P28482); experiment: Inhibition of human recombinant ERK2 expressed in Escherichia coli using Ulight-CFFKNIVTPRTPPPSQGK-amide as substrate assessed as residual activity at 1 uM after 15 mins relative to staurosporine; how it was run: as §2
Danio rerio = species on record: Danio rerio; experiment: Toxicity against zebra fish embryo assessed as developmental delay at 20 uM incubated from 4 hrs to 48 hrs post fertilization by microscopic analysis; type: organism-based; settings: zebrafish, in vivo
How it was run: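 Zebrafish embryos were collected and kept in E2 medium at 28 °C. Compound was added at 4–5 hpf at 5 or 20 µM alongside untreated controls. Phenotypes were compared with controls at 48 hpf.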

[22] = target: Tyrosine-protein kinase JAK3 (Homo sapiens) (UniProt P52333); experiment: Inhibition of human recombinant JAK3 using Ulight-CAGAGAIETDKEYYTVKD as substrate assessed as residual activity at 1 uM after 60 mins relative to staurosporine; how it was run: as §2
[23] = target: 3-phosphoinositide-dependent protein kinase 1 (Homo sapiens) (UniProt O15530); experiment: Inhibition of human recombinant PDK1 expressed in insect cells using Ulight-FLGFTYVAP as substrate assessed as residual activity at 1 uM after 90 mins relative to staurosporine; how it was run: as §2
[24] = target: Fibroblast growth factor receptor 3 (Homo sapiens) (UniProt P22607); experiment: Inhibition of human recombinant FGFR3 using Ulight-CAGAGAIETDKEYYTVKD as substrate assessed as residual activity at 1 uM after 90 mins relative to staurosporine; how it was run: as §2
[25] = target: Dual specificity mitogen-activated protein kinase kinase 6 (Homo sapiens) (UniProt P52564); experiment: Inhibition of human recombinant MKK6 using inactive p38alpha as substrate assessed as residual activity at 1 uM after 10 mins relative to staurosporine; how it was run: as §2
[26] = target: Serine/threonine-protein kinase Sgk1 (Homo sapiens) (UniProt O00141); experiment: Inhibition of human recombinant SGK1 using Ulight-RRRSLLE as substrate assessed as residual activity at 1 uM after 30 mins relative to staurosporine; how it was run: as §2
[27] = target: Cyclin-dependent kinase 2/cyclin A (Homo sapiens) (UniProt P24941+P20248+P78396); experiment: Inhibition of human recombinant CDK2/cyclin A using Ulight-CFFKNIVTPRTPPPSQGK-amide as substrate assessed as residual activity at 1 uM after 30 mins relative to staurosporine; type: protein-complex assay; how it was run: as §2
[28] = target: Serine/threonine-protein kinase PLK1 (Homo sapiens) (UniProt P53350); experiment: Inhibition of human recombinant PLK1 using Ulight-FLGFTYVAP as substrate assessed as residual activity at 1 uM after 60 mins relative to staurosporine; how it was run: as §2
Sequence of Serine/threonine-protein kinase PLK1 (Homo sapiens) (P53350 whole entry): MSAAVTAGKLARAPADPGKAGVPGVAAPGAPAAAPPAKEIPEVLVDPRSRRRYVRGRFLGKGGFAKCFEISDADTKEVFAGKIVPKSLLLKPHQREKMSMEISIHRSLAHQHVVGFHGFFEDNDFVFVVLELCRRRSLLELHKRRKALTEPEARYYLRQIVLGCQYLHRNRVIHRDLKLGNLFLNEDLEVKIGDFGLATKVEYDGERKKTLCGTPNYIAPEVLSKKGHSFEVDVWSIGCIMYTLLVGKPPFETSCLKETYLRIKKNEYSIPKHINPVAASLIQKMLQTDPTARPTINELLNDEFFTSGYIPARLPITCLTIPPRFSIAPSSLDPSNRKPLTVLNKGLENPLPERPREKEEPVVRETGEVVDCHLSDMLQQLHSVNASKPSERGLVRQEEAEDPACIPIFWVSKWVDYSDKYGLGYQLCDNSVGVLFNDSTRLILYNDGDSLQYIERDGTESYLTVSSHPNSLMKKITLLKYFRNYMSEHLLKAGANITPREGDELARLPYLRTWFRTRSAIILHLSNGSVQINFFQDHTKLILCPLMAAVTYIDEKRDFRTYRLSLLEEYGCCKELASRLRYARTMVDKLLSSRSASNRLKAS

H4 [29] = experiment: Cytotoxicity against human H4 cells at 20 uM; type: cell-based; settings: h4, 20 µM; how it was run: as §1
H4 [30] = experiment: Cytotoxicity against human H4 cells at 160 uM; type: cell-based; settings: h4, 160 µM; how it was run: as §1

Compound: COc1ccc(/C=C2\C(=O)Nc3ccc(Cl)cc32)cc1
IC50 (Gamma-secretase): > 40 µM | Activity (H4 [1]): Non-toxic

Compound: O=C1Nc2ccc(Cl)cc2/C1=C/c1ccc(O)cc1
IC50 (Gamma-secretase): 47.6 µM | Activity (H4 [1]): Non-toxic

Compound: COC(=O)c1ccc(COc2ccc(/C=C3\C(=O)Nc4ccc(Cl)cc43)cc2)cc1
IC50 (Gamma-secretase): 38.8 µM | Activity (H4 [1]): Non-toxic

Compound: N#CCCCOc1ccc(/C=C2\C(=O)Nc3ccc(Cl)cc32)cc1
IC50 (Gamma-secretase): > 40 µM | Activity (H4 [1]): Toxic

Compound: Cn1c2ccccc2c2cc(/C=C3\C(=O)Nc4ccccc43)ccc21
IC50 (Gamma-secretase): 27.6 µM | Activity (H4 [2]): Toxic

Compound: O=C1Nc2ccc(Cl)cc2/C1=C/c1cc(Br)c(O)c(Br)c1
IC50 (Gamma-secretase): 15 µM | Activity (H4 [1]): Non-toxic

Compound: CCN(CC)CCOc1ccc(/C=C2\C(=O)Nc3ccc(Cl)cc32)cc1
Activity [4]: 99.6% | Activity [5]: 104% | IC50 (Gamma-secretase): 17.7 µM | Ratio IC50 (H4 [6]): 1000 | Activity [7]: 102% | Activity [8]: 104% | Activity [9]: 101% | Activity [10]: 99.6% | Activity [11]: 97.2% | Activity [12]: 100% | Activity [13]: 95.8% | Activity (Homo sapiens): 98.7% | Activity [14]: 107% | Activity [15]: 99.4% | Activity [16]: 97% | Activity [17]: 101% | Activity [18]: 14.7% | Activity [19]: 102% | Activity [20]: 104% | Activity [21]: 101% | Activity (Danio rerio): Toxic | Activity [22]: 67.3% | Activity [23]: 107% | Activity [24]: 92.9% | Activity [25]: 101% | Activity [26]: 96% | Activity [27]: 93.5% | Activity [28]: 100%

Compound: CCCCOc1ccc(/C=C2\C(=O)Nc3ccc(Cl)cc32)cc1
IC50 (Gamma-secretase): > 40 µM | Activity (H4 [1]): Non-toxic

Compound: O=C1Nc2ccc(Cl)cc2/C1=C/c1ccc(OCCCc2nnn[nH]2)cc1
IC50 (Gamma-secretase): 17.7 µM | Activity (H4 [1]): Toxic

Compound: N#Cc1cccc(COc2ccc(/C=C3\C(=O)Nc4ccc(Cl)cc43)cc2)c1
IC50 (Gamma-secretase): > 40 µM | Activity (H4 [1]): Non-toxic

Compound: CN(C)c1ccc(/N=N/c2ccc(/C=C3\C(=O)Nc4ccccc43)cc2)cc1
IC50 (Gamma-secretase): > 80 µM | Activity (H4 [2]): Non-toxic

Compound: COc1cc(/C=C2\C(=O)Nc3ccc(Cl)cc32)ccc1OCCN(C)C
IC50 (Gamma-secretase): 11.5 µM | Activity (H4 [1]): Toxic

Compound: N#Cc1ccc(COc2ccc(/C=C3\C(=O)Nc4ccc(Cl)cc43)cc2)cc1
IC50 (Gamma-secretase): 27.3 µM | Activity (H4 [1]): Non-toxic

Compound: Cn1c2ccccc2c2cc(/C=C3\C(=O)Nc4ccc(Cl)cc43)ccc21
IC50 (Gamma-secretase): 19.8 µM | Activity (H4 [2]): Non-toxic

Compound: COc1cc(/C=C2\C(=O)Nc3ccc(Cl)cc32)ccc1OCCCC#N
Activity (H4 [30]): Non-toxic | IC50 (Gamma-secretase): > 160 µM

The next lines start with results.

IC50 (Gamma-secretase): 4.7 µM
Compound: O=C1Nc2ccc(Cl)cc2/C1=C/c1ccc(OCCCCl)cc1
Activity (H4 [1]): Toxic

IC50 (Gamma-secretase): 7.6 µM
Compound: CN(C)CCOc1ccc(/C=C2\C(=O)Nc3ccc(Cl)cc32)cc1
Activity (H4 [1]): Non-toxic

IC50 (Gamma-secretase): 10 µM
Compound: COc1cc(OCCN(C)C)ccc1/C=C1\C(=O)Nc2ccc(Cl)cc21
Activity (H4 [1]): Non-toxic

IC50 (Gamma-secretase): 6.7 µM
Compound: COc1cc(/C=C2\C(=O)Nc3ccc(Cl)cc32)ccc1-n1cnc(C)c1
Activity (H4 [2]): Toxic

IC50 (Gamma-secretase): 5.4 µM
Compound: Cc1cn(-c2ccc(Oc3ccc(/C=C4\C(=O)Nc5ccc(Cl)cc54)cc3)cc2)cn1
Activity (H4 [3]): Toxic

IC50 (Gamma-secretase): 11.5 µM
Compound: CCN(CC)CCOc1ccc(/C=C2\C(=O)Nc3ccc(Cl)cc32)cc1OC
Activity (H4 [1]): Toxic

IC50 (Gamma-secretase): 7.3 µM
Compound: COc1cc(/C=C2\C(=O)Nc3ccc(Cl)cc32)ccc1S(C)(=O)=O
Activity (H4 [29]): Toxic

IC50 (Gamma-secretase): 11.3 µM
Compound: O=C1Nc2ccc(Cl)cc2/C1=C/c1ccc(OCCN2CCOCC2)cc1
Activity (H4 [1]): Non-toxic
